Test results as given in ChEMBL document CHEMBL5370653, “Stereoselective Synthesis, Pro-resolution, and Anti-inflammatory Actions of RvD5n-3 DPA” (J Nat Prod, 2023).
The source made the active and inactive calls.

Columns and labels:
Macrophage [1] = test: Induction of phagocytosis in human macrophages assessed as clearance of pHrodo red-conjugated zymosan A particles at 0.001 to 10 nM measured after 2 hrs by hoechst 33342 staining based high content imaging analysis; type: functional, cell-based; details: dose 0.001-10 nM
In short: (§1)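 Macrophages from donor PBMCs (7 days, RPMI-1640, 10% human serum, 20 ng/mL GM-CSF), 50,000 cells/well, adhered overnight, Hoechst-stained. Pretreated 15 min at 37 °C in RPMI-1640 with 0.001–10 nM or 0.05% ethanol vehicle. Opsonized pHrodo particles added (S. aureus or E. coli 5 μg/well, zymosan 2.5 μg/well). Phagocytosis imaged over 2 h. Mean ± SEM, N = 6 donors.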

[2] = Retention time of the compound in human serum by RP-LC-MS/MS; type: ADME, cell-free
In short: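 Pooled human serum (0.5 mL) mixed with 2 volumes cold MeOH containing d5-Maresin 1, held at −20 °C ≥45 min, then centrifuged. Automated C18 SPE at pH 3.5. Analyzed on a C18 Poroshell column at 0.5 mL/min with a MeOH/H2O/acetic acid gradient. MRM transition 361 > 199.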

Macrophage [3] = test: Induction of phagocytosis in human macrophages assessed as clearance of pHrodo green conjugated Staphylococcus aureus at 0.001 to 10 nM measured after 2 hrs by hoechst 33342 staining based high content imaging analysis; type: functional, cell-based; details: dose 0.001-10 nM; in short: as §1
Macrophage [4] = test: Induction of phagocytosis in human macrophages assessed as clearance of pHrodo red-conjugated Escherichia coli at 0.001 to 10 nM measured after 2 hrs by hoechst 33342 staining based high content imaging analysis; type: functional, cell-based; details: dose 0.001-10 nM; in short: as §1
Neutrophil [5] = test: Induction of phagocytosis in human Neutrophil assessed as clearance of pHrodo red-conjugated Escherichia coli at 0.001 to 10 nM measured after 2 hrs by hoechst 33342 high content imaging analysis; type: functional, cell-based; details: dose 0.001-10 nM
In short: (§2)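 Blood neutrophils from healthy donors, Hoechst 33342-stained, in X-VIVO15 with 2 mM L-glutamine and 1% pen/strep, 250,000 cells/well, adhered 30 min at 37 °C. Pretreated 15 min at 37 °C with 0.001–10 nM or 0.05% ethanol vehicle. Then given IgG-opsonized pHrodo particles (S. aureus 5 μg/well, E. coli 5 μg/well, zymosan 2.5 μg/well). Signal rise imaged over 2 h. Mean ± SEM, N = 6 donors.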

Neutrophil [6] = test: Induction of phagocytosis in human neutrophils assessed as clearance of pHrodo green conjugated Staphylococcus aureus at 0.001 to 10 nM measured after 2 hrs by hoechst 33342 staining based high content imaging analysis; type: functional, cell-based; details: dose 0.001-10 nM; in short: as §2
Neutrophil [7] = test: Induction of phagocytosis in human neutrophils assessed as clearance of pHrodo red-conjugated zymosan A particles at 0.001 to 10 nM measured after 2 hrs by hoechst 33342 staining based high content imaging analysis; type: functional, cell-based; details: dose 0.001-10 nM; in short: as §2
Macrophage [8] = test: Antiinflammatory activity in human macrophages assessed as decrease in CD142 level at 10 nM incubated for 7 days by flow cytometry analysis; type: functional, cell-based; details: time 7.0 day
In short: (§3)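 PBMCs from healthy donors (dextran RBC sedimentation, Histopaque-1077) seeded in low-adhesion plates, 800,000 cells/well. Differentiated to macrophages over 7 days in RPMI-1640 with 10% human serum and 20 ng/mL GM-CSF, with 10 nM test agent or 0.05% ethanol vehicle. Lifted with 5 mM EDTA, Fc-blocked with gamma globulins, surface-stained, then fixed/permeabilized for Arg1. Median fluorescence intensities analyzed by PLS-DA and VIP scores.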

Macrophage [9] = test: Antiinflammatory activity in human macrophages assessed as decrease in CD80 level at 10 nM incubated for 7 days by flow cytometry analysis; type: functional, cell-based; details: time 7.0 day; in short: as §3
Macrophage [10] = test: Antiinflammatory activity in human macrophages assessed as increase in arginase-1 level at 10 nM incubated for 7 days by flow cytometry analysis; type: functional, cell-based; details: time 7.0 day; in short: as §3
Macrophage [11] = test: Antiinflammatory activity in human macrophages assessed as increase in MerTK level at 10 nM incubated for 7 days by flow cytometry analysis; type: functional, cell-based; details: time 7.0 day; in short: as §3
Macrophage [12] = test: Antiinflammatory activity in human macrophages assessed as increase in CD163 at 10 nM incubated for 7 days by flow cytometry analysis; type: functional, cell-based; details: time 7.0 day; in short: as §3

CC/C=C\C[C@H](O)/C=C/C=C\C/C=C\C=C\[C@@H](O)CCCCCC(=O)O
active: Activity (Macrophage [1]) | Activity (Macrophage [3]) | Activity (Macrophage [4]) | Activity (Neutrophil [5]) | Activity (Neutrophil [6]) | Activity (Neutrophil [7]) | Activity (Macrophage [8]) | Activity (Macrophage [9]) | Activity (Macrophage [10]) | Activity (Macrophage [11]) | Activity (Macrophage [12])
13.5 min: Retention_time [2]
